In brackets after ≈: the same amount, converted by molar mass.
Key:
[1] = Aqueous solubility of the compound at pH 7.4 by HPLC analysis; type: physicochemical; conditions: buffer
Summary of the method: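 Solubility in aqueous buffer at pH 7.4, chosen to mimic plasma conditions; dissolved compound quantified by HPLC.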

[2] = Selectivity index, ratio of CC50 for human MT2 cells to EC50 for wild type HIV1 3B; type: toxicity, cell-based; conditions: read-out: Selectivity Index
Summary of the method: (§1)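 Run in MT-2 cells, at least in triplicate, reported as mean ± SD; the paired antiviral measurement used wild-type HIV-1 IIIB replication in MT-2 cells.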

MT2 = assay: Cytotoxicity against human MT2 cells assessed as cell viability; type: cell-based; summary of the method: as §1
[3] = tested on: Human immunodeficiency virus 1; assay: Antiviral activity against drug-resistant HIV1 A17 expressing K103N/Y181C mutant infected in human MT2 cells assessed as inhibition of viral replication; conditions: Human immunodeficiency virus 1, A17, MT2
[4] = tested on: Human immunodeficiency virus 1; assay: Antiviral activity against wild type HIV1 3B infected in human MT2 cells assessed as inhibition of viral replication; type: functional, organism-based; conditions: Human immunodeficiency virus 1, 3B
[5] = Aqueous solubility of the compound at pH 2 by HPLC analysis; type: physicochemical; conditions: buffer
Summary of the method: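 Solubility in aqueous buffer at pH 2.0, chosen to mimic stomach conditions; dissolved compound quantified by HPLC.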

[6] = Lipophilicity, log P of the compound by HPLC analysis; type: physicochemical
Summary of the method: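 Log P determined experimentally by HPLC at pH 7.4.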

[7] = tested on: Human immunodeficiency virus 1; assay: Fold resistance, ratio of EC50 for HIV1 A17 expressing K103N/Y181C mutant infected in human MT2 cells to EC50 for wild-type HIV1 3B infected in human MT2 cells; type: functional

Compound	solubility [1] [µg/mL]	selectivity ratio [2]	CC50 (MT2) [nM]	EC50 [3] [nM]	EC50 [4] [nM]	solubility [5] [µg/mL]	logP [6]	Ratio EC50 [7]	logP ([6]; read-out: logP)
COCc1cc(N)c(Nc2ccc(C#N)cc2)cc1Oc1c(C)cc(/C=C/C#N)cc1C	0.11 (≈ 0.259 µM)	8760	50300	14.7	5.74	1.7 (≈ 4 µM)	4.13	2.6	
Cc1cc(C#N)cc(C)c1Oc1cc(Nc2ccc(C#N)cc2)c(N)cc1CN1CCN(C)CC1		570	96900	> 2000	170			>11.8	
Cc1cc(C#N)cc(C)c1Oc1cc(Nc2ccc(C#N)cc2)c(N)cc1COC(C)C		6390	89400	315	14			22.5	
Cc1cc(C#N)cc(C)c1Oc1cc(Nc2ccc(C#N)cc2)c(N)cc1CO	0.86 (≈ 2.24 µM)	114000	122000	33.1	1.07	9.12 (≈ 23.7 µM)	3.57	30.9	
CNCc1cc(N)c(Nc2ccc(C#N)cc2)cc1Oc1c(C)cc(C#N)cc1C	159 (≈ 400 µM)	1280	12700	115	9.94	263 (≈ 662 µM)	1.86	11.6	
CC(=O)OCc1cc(N)c(Nc2ccc(C#N)cc2)cc1Oc1c(C)cc(C#N)cc1C	0.2 (≈ 0.469 µM)	107000	113000	374	1.06	16.7 (≈ 39.2 µM)	4.4	353	
Cc1cc(/C=C/C#N)cc(C)c1Nc1ccnc(Nc2ccc(C#N)cc2)n1 [RILPIVIRINE]			90700						> 5
CC(=O)OCc1cc(N)c(Nc2ccc(C#N)cc2)cc1Oc1c(C)cc(CCC#N)cc1C	1.86 (≈ 4.09 µM)	46700	44800	4.92	0.96	2.63 (≈ 5.79 µM)	2.84	5.1	
COCc1cc(N)c(Nc2ccc(C#N)cc2)cc1Oc1c(C)cc(CCC#N)cc1C	0.66 (≈ 1.55 µM)	> 61500		2.95	3.25	1.82 (≈ 4.27 µM)	3.25	0.91	
CC(=O)OCc1cc(N)c(Nc2ccc(C#N)cc2)cc1Oc1c(C)cc(/C=C/C#N)cc1C	0.49 (≈ 1.08 µM)	117000	96300	36.5	0.82	1.87 (≈ 4.13 µM)	4.48	44.5	
COCc1cc(N)c(Nc2ccc(C#N)cc2)cc1Oc1c(C)cc(C#N)cc1C	0.07 (≈ 0.176 µM)	41200	146000	298	3.54	3.75 (≈ 9.41 µM)	3.84	84.2	
Cc1cc(C#N)cc(C)c1Oc1cc(Nc2ccc(C#N)cc2)c(N)cc1CNC1CC1	13 (≈ 30.7 µM)	1140	12100	130	10.6	286 (≈ 675 µM)	3.84	12.3	
Cc1cc(C#N)cc(C)c1Oc1cc(Nc2ccc(C#N)cc2)c(N)cc1CNCCCO	236 (≈ 534 µM)	2480	15100	> 2000	6.1	290 (≈ 657 µM)	1.81	>328	
